Source: PubChem BioAssay
TRPC4 potent: allosterically enhances the mouse TRPC4 cation channel. Q9QUQ5. HEK293 TRPC4beta/mu-opioid, DAMGO EC20, Fluo-4 Ca2+ flux; stronger effect = higher value. B-score at 10 µM. 0.42% of 310,000 active. AID 2227;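 active = B-score of calcium response area above 5 SD of library B-scores, with initial fluorescence ratio within 5 SD of library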;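 also: B-score of integrated fluorescence ratio over time as area under calcium response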
FID counter: displaces DNA intercalator in HCV helicase counter-screen | DNA fluorescent intercalator displacement, fluorescence | inhibition, % at 7.9 µM | 0.17% of 290,000 active | AID 1845; in the data active = inhibition above about 37%;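 also: 0% = vehicle and 100% = reference compound; higher means more ethidium bromide displaced from hairpin DNA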
TRPC4 block: blocks the mouse TRPC4 cation channel; B-score at 10 µM; HEK293 TRPC4beta/mu-opioid, DAMGO-evoked Fluo4 calcium flux; stronger effect = lower value; Q9QUQ5; 0.39% of 300,000 active;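 active = B-score over 3 SD under the library average, no early fluorescence shift, positive overall ratio signal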
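System: stable TRPC4beta/mu-opioid receptor HEK293 cells; Dosing: single-point compound dosing; Measured by: Fluo4 Ca2+ flux fluorescence; Read-out basis: per-well B score of integrated baseline-normalized Fluo4 ratio.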
TRPC6 inh: blocks the mouse TRPC6 cation channel; Q61143; HEK293-TRPC6, membrane potential dye, ACh-evoked depolarization; stronger effect = lower value; B-score at 10 µM; 1.1% of 310,000 active;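 active = B-score under library mean minus 3 SD, initial fluorescence not abnormally high, positive integrated signal ratio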;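 also: B-score derived from integrated fluorescence ratio over the kinetic read; more negative B-score means stronger inhibition of depolarization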
Target sequence (Q61143 whole entry, looked up): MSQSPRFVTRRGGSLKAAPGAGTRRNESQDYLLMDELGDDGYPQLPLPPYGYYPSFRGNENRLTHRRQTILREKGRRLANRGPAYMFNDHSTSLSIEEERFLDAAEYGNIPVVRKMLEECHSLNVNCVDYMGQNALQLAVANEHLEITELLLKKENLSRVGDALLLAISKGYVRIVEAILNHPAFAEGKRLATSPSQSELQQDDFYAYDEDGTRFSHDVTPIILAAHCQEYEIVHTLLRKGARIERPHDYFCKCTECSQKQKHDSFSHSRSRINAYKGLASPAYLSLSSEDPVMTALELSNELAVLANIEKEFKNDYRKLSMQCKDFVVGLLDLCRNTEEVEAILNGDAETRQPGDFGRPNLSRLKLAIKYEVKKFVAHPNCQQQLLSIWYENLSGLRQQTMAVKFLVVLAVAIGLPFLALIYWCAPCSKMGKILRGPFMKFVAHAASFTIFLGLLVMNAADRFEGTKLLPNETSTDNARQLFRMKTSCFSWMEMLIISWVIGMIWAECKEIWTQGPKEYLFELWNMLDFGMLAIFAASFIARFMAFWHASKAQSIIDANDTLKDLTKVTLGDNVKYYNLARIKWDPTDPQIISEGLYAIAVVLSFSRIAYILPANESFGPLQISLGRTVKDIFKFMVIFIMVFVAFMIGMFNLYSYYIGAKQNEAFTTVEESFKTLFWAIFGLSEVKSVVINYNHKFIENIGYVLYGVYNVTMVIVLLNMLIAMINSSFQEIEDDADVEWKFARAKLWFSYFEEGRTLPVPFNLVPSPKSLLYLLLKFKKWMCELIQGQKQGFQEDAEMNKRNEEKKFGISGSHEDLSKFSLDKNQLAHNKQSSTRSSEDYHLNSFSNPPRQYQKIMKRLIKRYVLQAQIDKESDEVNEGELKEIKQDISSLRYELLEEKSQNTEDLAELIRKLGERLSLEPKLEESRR
TRPC6 act: activators of mouse TRPC6 channel. 0.13% of 310,000 active. B-score at 10 µM. HEK293-TRPC6 membrane potential dye fluorescence; stronger effect = higher value. AID 2550;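 active = B-score of the integrated fluorescence ratio above library mean plus 3 SD, and starting fluorescence ratio within library mean plus 5 SD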;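 also: higher score means more depolarization so channel activation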
TRPC4 agonist: opens the mouse TRPC4 cation channel; Q9QUQ5; HEK293 TRPC4beta/mu-opioid, Fluo4 calcium fluorescence; stronger effect = higher value; 0.49% of 310,000 active; B-score at 10 µM;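 active = B-score above 5 SD of library B-scores, and initial fluorescence ratio not above library mean plus 5 SD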;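 also: positive B-score marks a calcium rise read as TRPC4 activation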
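system = HEK293 cells stably co-expressing mouse TRPC4beta and mu-opioid receptor | schedule = Fluo4 dye loading 45 min at room temperature, 110 s recording | measure = B-scored integrated calcium fluorescence ratio | signal = Fluo4 calcium-sensitive dye fluorescence, kinetic, 1 Hz baseline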
* hit, by the source's call; i = inactive; . = not tested or not shown. Shown are actives, neighbours in structure and some others; about 2.3% of the full set was active somewhere.

SMILES	TRPC4 potent	FID counter	TRPC4 block	TRPC6 inh	TRPC6 act	TRPC4 agonist
Nc1c2c(nc3c1CCCC3)CCCC2 (tested in a mixture with another compound)	i	1	-6*	i	i	i
COc1ccc(CCNC/C=C/c2ccccc2)cc1	i	10	i	i	i	106*
CCCCN(C)CCNC(=O)c1ccc(Cn2c(=S)[nH]c3ccc(Br)cc3c2=O)cc1	25*	14	i	i	i	i
COCCNC(=O)C(c1ccc(F)cc1)N(CCOC)C(=O)CCC(=O)Nc1ccccn1 (configuration not stated)	i	-25	i	i	i	i
COc1ccccc1CC(=O)N1CCN(S(=O)(=O)c2ccccc2)CC1	20*	-30	i	i	i	i
Cc1ccc(S(=O)(=O)Nc2cccc(C(=O)NCC(c3ccco3)N(C)C)c2)cc1F (configuration not stated)	i	.	i	i	i	i
COc1ccc(C(=O)C2CCCN(Cc3c(C)[nH]c4ccccc34)C2)c(OC)c1 (configuration not stated)	i	6	i	-5*	i	i
Fc1ccc(NC(=S)N2CCOCC2)c(F)c1	i	0	i	i	i	i
c1cncc(-c2nc(N3CCCCCC3)c3ccccc3n2)c1	i	-27	i	i	i	i
C=CCSc1nsc(NC(=O)Nc2ccc(F)cc2)n1	11*	2	i	i	i	i
CCCN(CCC)CCCNC(=O)c1ccc(CS(=O)(=O)c2c(Cl)cccc2Cl)o1	i	5	i	i	i	79*
COc1ccc(CCNC(=O)Cn2cnc3c(cnn3C(C)(C)C)c2=O)cc1OC	26*	-14	i	i	i	i
Cc1occc1C(=O)Nc1cccc(Cl)c1Cl	i	-4	i	i	i	i
C#Cc1ccc(CN2CCCC(C(=O)Nc3ccccc3Oc3cccnc3)C2)cc1 (configuration not stated)	i	12	-6*	i	i	i
C#CC[N+]1(CC#Cc2ccccc2)CCOCC1	i	-1	i	i	i	i
COc1ccc(C(CCNCc2ccc(N(C)C)cc2)c2ccccc2OC)cc1 (configuration not stated)	i	12	i	i	i	63*
O=C(NNC(=O)C1CC(=O)N(Cc2ccccc2)C1)c1ccc(F)cc1 (configuration not stated)	i	.	i	i	i	i
C/C(N)=C(/C#N)C(=O)COC(=O)CC12CC3CC(CC(C3)C1)C2	i	-14	-7*	i	i	i
Cc1ccc(C)c(NC(=O)C2CC(=O)N(C3CCCCC3)C2)c1 (configuration not stated)	i	-19	i	i	i	i
O=[N+]([O-])c1ccc(Oc2cccc(Br)c2)c2ccncc12	i	3	i	i	i	i
CN(Cc1cccc(F)c1)C(=O)C(c1ccccc1)c1ccccc1	i	-35	i	i	i	i
CC(=Nc1ccc(C)cc1)c1sc2ccccc2c1O	i	3	-6*	i	i	i
CCc1sc(C(C2C(=O)CC(C)(C)CC2=O)C2C(=O)CC(C)(C)CC2=O)cc1[N+](=O)[O-]	i	-16	i	i	i	95*
O=C(C[n+]1cccc(CNC(=O)c2ccc(OC(F)F)cc2)c1)Nc1ccccc1Cl	i	16	i	i	i	i
Cc1cc([N+](=O)[O-])ccc1N1C(=O)c2ccc(C(=O)Nc3ccccc3C(=O)O)cc2C1=O	i	18	i	i	i	i
SMILES	TRPC4 potent	FID counter	TRPC4 block	TRPC6 inh	TRPC6 act	TRPC4 agonist
Cc1cc([N+](=O)[O-])nn1Cc1noc(C(=O)NCCc2ccccn2)n1	i	-7	i	i	i	79*
O=c1c2cc(Cl)ccc2nc(-c2ccc([N+](=O)[O-])cc2)n1O	i	-3	i	i	i	45*
Cc1cc(N2CCN(C)CC2)nc2ccc(NC(=S)N3CCN(c4ccc(Cl)cc4)CC3)cc12	i	46*	i	i	i	i
CN1Cc2c(N3CCOCC3)nc3sc(C#N)c(N)c3c2CC1(C)C	i	7	i	i	i	i
COc1cc(C(=O)NCc2nnc(SCC(=O)N3CCCCCC3)o2)cc(OC)c1OC	i	-30	i	i	i	i
CC(=N)c1c(O)c2ccccc2oc1=O	i	-1	i	i	i	i
Cc1cc(C)c2nc(N3CCC(C(=O)NCc4ccccn4)CC3)sc2c1	i	-29	i	i	i	i
CC(C)(C)N(Cc1ccccc1)C(=O)COC(=O)c1ccccc1SCC(=O)N1CCCC1	i	.	i	i	i	i
CCOC(=O)c1c(C)[nH]c(C)c1S(=O)(=O)NC(CC)CN1CCOCC1 (configuration not stated)	i	-5	i	i	i	i
CCN1CCN(c2ccc(S(=O)(=O)N3CCCCC3)cc2NC(=O)c2ccc([N+](=O)[O-])s2)CC1	i	.	i	i	i	i
CC(SCc1ccccc1)C(=O)NCc1ccccn1 (configuration not stated)	10*	-3	i	i	i	i
C=CCOc1ccc(/C=C2\SC(=S)N(NS(=O)(=O)c3ccc(C)cc3)C2=O)cc1	12*	-19	i	i	i	i
C[C@H]([C@H](O)c1ccccc1)N(C)C(=O)CN	i	-6	i	i	i	i
O=C(CCC1CCCC1)NNC(=O)c1cccc(Cl)c1	i	-8	i	i	i	i
O=C(NCc1ccc(F)cc1)C(c1ccc(Cl)cc1)N(C(=O)c1csnn1)C1CC1 (configuration not stated)	i	-27	i	i	i	i
COc1cc(CNC(C)(C)CO)cc(Br)c1OCc1ccc(Cl)cc1	i	28	i	i	i	i
CCOP(=O)(OCC)c1nc(-c2cccc3ccccc23)oc1N1CCCCC1	23*	-18	i	i	i	i
COc1cc(NC(=O)CCN2CC(C)OC(C)C2)cc(OC)c1 (configuration not stated)	i	-7	i	i	i	i
CC1CCN(c2nc(Cl)nc(Nc3ccc([N+](=O)[O-])cc3)n2)CC1	47*	4	i	i	i	i
COc1ccc(CNCCc2ccccc2)cc1OCC(N)=O	i	-2	i	i	i	i
